Publication PMC7680358 (European journal of medicinal chemistry, 2020)
≈ marks a conversion by molar mass, not a printed value.

Tests used:
S. aureus ATCC 29213 = assay: Cell content quantification; format: cell-based, Staphylococcus aureus; details: ¼ and ⅛ MIC, versus untreated control
Procedure, shortened: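 S. aureus ATCC 29213 master culture was started at OD600 0.1 with shaking at 175 rpm, 37 °C. At OD600 0.2 (early log) it was split and dosed at ¼ and ⅛ MIC, with a drug-free control. Cells were harvested when the control reached OD600 0.6; other samples were taken at volumes adjusted to an OD600 equivalent of 0.6. 3 mL was pelleted at 5000 × g, 5 min, 4 °C, and DNA/RNA/protein co-extracted with a kit. DNA and RNA were read by fluorometric broad-range assays, protein by BCA. Triplicate.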

[1] = tested on: S. saprophyticus ATCC 15305; assay: MIC by broth microdilution; format: cell-based; details: Staphylococcus saprophyticus, ATCC15305, read-out: MIC SSAP
Procedure, shortened: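 Broth microdilution per CLSI in cation-adjusted Mueller-Hinton broth (Staphylococcus spp.). Two-fold serial dilutions ran from 256 to 0.5 μg/mL, with an inoculum of ~5 × 10^5 CFU/mL. Plates were read after 20 h at 37 °C. MIC = lowest concentration with no observable growth.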

[2] = tested on: B. subtilis strain BS1048 (RpoC-GFP); assay: Confocal fluorescence microscopy of GFP-tagged RNAP; format: cell-based; details: 8e added at ½ MIC, 15 min
Procedure, shortened: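 BS1048 (RpoC-GFP) was plated on LB agar. […] 2.5 μL of culture was mounted on a fresh 1.2% agarose pad under a coverslip. Imaging used a confocal microscope with a 63×/1.3 oil objective and a mercury metal halide lamp.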

| SMILES | Total RNA levels (S. aureus ATCC 29213) | Total levels of DNA (S. aureus ATCC 29213) | MIC [1] | Total levels of protein (S. aureus ATCC 29213) | Localization of GFP-tagged RNAP fluorescence [2] |
| --- | --- | --- | --- | --- | --- |
| CO[C@H]1/C=C/O[C@@]2(C)Oc3c(C)c(O)c4c(O)c(c(/C=N/N5CCN(C)CC5)c(O)c4c3C2=O)NC(=O)/C(C)=C\C=C\[C@H](C)[C@H](O)[C@@H](C)[C@@H](O)[C@@H](C)[C@H](OC(C)=O)[C@@H]1C [rifampicin, reference compound] | significantly reduced | largely unaffected |  |  |  |
| O=C(O)c1ccc(C(F)(F)F)cc1C(=O)c1ccc(Sc2ccc(Cl)c(Cl)c2)c([N+](=O)[O-])c1 [8e, 2-(4-((3,4-Dichlorophenyl)thio)-3-nitrobenzoyl)-4-(trifluoromethyl)benzoic acid] | reducing the total levels of staphylococcal RNA in a dose-dependent manner | largely unaffected | 0.5 to 1 µg/mL (≈ 0.968 to 1.94 µM) | reduced the total levels of protein | delocalized from the nucleoid |
